According to article PMC8906121 (Current Research in Parasitology & Vector-borne Diseases, 2021):
Several values for one entry are separate records, joined by “and”; a condition that tells them apart may be missing. Equal values may be shown once. Blank lines part the entries; values can stand above or below the compound they belong to.

Columns and labels:
[1] = test system: Anopheles funestus FANG (susceptible); assay: Glazed tile contact bioassay, strain FANG; assay type: in vivo; settings: for LC50: female adults, contact exposure 30 min; for LC50 / LC50 (solo contact toxicity of synergist): mortality 24 h; for LC50 (solo contact toxicity of synergist): synergist alone, 30 min exposure
Procedure, shortened: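 Adults aged 3–5 days, chilled to anaesthetize, recovered 1 h, then held 30 min on acetone-treated glazed tiles in two replicates of 10. Kept overnight on 10% dextrose; mortality scored at 24 h. Acetone-only control; Abbott correction for 5–20% control mortality, above 20% invalid. At least five repeats; probit LC50 with 95% CI. Synergist solo toxicity was tested the same way at 250–10,000 ppm.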

[2] = test system: Anopheles funestus FUMOZ-R (resistant); assay: Glazed tile contact bioassay, strain FUMOZ-R; assay type: in vivo; settings: for LC50: female adults, contact exposure 30 min; for LC50 / LC50 (solo contact toxicity of synergist): mortality 24 h; for LC50 (solo contact toxicity of synergist): synergist alone, 30 min exposure
[3] = biological target: para-type voltage-gated sodium channels of Musca domestica (Musca domestica, UniProt Q25439); assay: Fluorescence-based membrane potential cation influx assay; assay type: cell-based; settings: for EC50: EC50, HEK293-VGSC cells, membrane potential fluorescence
para-type voltage-gated sodium channels of Musca domestica, sequence (Q25439 1-2105): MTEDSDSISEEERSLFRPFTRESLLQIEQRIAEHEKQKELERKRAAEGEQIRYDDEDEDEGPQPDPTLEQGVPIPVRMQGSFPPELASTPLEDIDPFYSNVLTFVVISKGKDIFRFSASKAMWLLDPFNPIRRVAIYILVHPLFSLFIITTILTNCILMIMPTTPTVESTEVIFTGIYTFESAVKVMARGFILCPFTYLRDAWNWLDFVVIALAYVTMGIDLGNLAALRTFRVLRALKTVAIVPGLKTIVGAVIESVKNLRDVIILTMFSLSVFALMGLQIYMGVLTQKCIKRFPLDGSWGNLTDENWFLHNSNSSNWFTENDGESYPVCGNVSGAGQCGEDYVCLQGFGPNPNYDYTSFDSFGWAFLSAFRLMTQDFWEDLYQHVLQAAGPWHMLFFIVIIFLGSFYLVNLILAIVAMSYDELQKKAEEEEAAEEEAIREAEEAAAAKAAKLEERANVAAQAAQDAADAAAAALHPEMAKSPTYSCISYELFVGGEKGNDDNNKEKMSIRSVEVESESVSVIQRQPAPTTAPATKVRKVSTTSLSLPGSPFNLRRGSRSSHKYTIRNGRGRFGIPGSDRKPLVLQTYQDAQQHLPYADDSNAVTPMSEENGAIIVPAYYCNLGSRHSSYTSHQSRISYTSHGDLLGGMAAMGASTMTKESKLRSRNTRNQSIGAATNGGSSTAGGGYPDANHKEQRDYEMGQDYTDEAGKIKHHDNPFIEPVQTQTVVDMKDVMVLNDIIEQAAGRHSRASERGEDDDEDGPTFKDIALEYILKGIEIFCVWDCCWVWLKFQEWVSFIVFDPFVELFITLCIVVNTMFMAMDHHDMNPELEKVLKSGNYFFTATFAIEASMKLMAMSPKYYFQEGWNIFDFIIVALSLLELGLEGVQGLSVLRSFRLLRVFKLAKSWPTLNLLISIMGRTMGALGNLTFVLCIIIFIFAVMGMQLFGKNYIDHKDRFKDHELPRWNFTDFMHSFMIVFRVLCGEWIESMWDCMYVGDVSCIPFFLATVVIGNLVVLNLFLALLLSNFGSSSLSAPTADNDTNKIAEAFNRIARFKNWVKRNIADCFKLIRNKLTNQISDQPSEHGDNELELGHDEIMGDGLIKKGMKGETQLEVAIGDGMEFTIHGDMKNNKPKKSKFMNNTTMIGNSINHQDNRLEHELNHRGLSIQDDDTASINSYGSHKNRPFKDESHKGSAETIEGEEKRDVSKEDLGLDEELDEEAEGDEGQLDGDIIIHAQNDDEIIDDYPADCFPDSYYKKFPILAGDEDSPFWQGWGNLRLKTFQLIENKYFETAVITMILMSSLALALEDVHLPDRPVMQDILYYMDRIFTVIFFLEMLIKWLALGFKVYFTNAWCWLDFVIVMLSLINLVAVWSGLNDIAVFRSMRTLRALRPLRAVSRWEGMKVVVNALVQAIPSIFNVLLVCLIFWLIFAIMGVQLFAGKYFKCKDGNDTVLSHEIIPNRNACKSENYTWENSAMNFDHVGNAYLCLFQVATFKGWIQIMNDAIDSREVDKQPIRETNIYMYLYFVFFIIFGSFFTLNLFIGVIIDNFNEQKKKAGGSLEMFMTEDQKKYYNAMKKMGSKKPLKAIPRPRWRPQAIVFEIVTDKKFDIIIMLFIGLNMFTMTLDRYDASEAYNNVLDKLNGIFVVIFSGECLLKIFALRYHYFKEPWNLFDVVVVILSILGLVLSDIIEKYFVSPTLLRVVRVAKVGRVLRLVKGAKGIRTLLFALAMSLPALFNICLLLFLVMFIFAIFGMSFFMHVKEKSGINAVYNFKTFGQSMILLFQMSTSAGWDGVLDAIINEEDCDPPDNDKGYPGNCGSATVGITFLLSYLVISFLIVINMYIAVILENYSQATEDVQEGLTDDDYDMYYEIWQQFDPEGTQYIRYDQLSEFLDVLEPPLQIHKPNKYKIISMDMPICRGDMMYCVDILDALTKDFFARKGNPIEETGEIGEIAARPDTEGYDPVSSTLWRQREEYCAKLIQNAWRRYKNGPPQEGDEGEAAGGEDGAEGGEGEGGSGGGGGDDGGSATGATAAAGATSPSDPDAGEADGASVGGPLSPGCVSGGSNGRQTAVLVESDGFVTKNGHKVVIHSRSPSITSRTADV

[4] = test system: cytochrome P450s of microsomal preparations of Anopheles funestus strain FUMOZ-R; assay: Michaelis-Menten kinetics of BOMFC O-debenzylation, FUMOZ-R microsomes; assay type: biochemical; settings: read-out: apparent Km
Procedure, shortened: (§1)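 Microsomes from 30–50 adults, homogenized in pH 7.6 phosphate buffer with sucrose, DTT and EDTA, then spun 5,000× g, 15,000× g and 100,000× g at 4 °C. 4 μg protein incubated 1 h at 20 ± 1 °C with eleven BOMFC levels (200–0.195 μM) and 1 mM NADPH, in 0.01% zwittergent with 0.05% BSA. Stopped with pH 10 red-ox mix; hydroxycoumarin fluorescence read; quadruplicates; Michaelis-Menten fit.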

[5] = test system: cytochrome P450s of microsomal preparations of Anopheles funestus strain FANG; assay: Michaelis-Menten kinetics of BOMFC O-debenzylation, FANG microsomes; assay type: biochemical; settings: read-out: apparent Km
Procedure, shortened: as §1

Drosophila wildtype VGSC = Drosophila wildtype VGSC expressed in Xenopus oocytes; ref Vais et al., 2003; cited from earlier work

Structure (SMILES): CC1(C)C(C=C(Cl)Cl)C1C(=O)OC(C#N)c1cccc(Oc2ccccc2)c1 (stereo not drawn) [Cypermethrin]
LC50 [1]: 0.0968 mg/m^2
LC50 [2]: 7.54 mg/m^2
EC50 [3]: 38.9 nM

Structure (SMILES): CC1(C)C(C=C(Cl)Cl)C1C(=O)OCc1cccc(Oc2ccccc2)c1 (stereo not drawn) [Permethrin, permethrin]
LC50 [1]: 0.543 mg/m^2
RR fold lower than for deltamethrin ([2]; FUMOZ-R resistance ratio compared with deltamethrin): ~30 fold
Resistance ratio (RR) ([2]; LC50 FUMOZ-R divided by LC50 FANG): 7.76
LC50 [2]: 4.21 mg/m^2
EC50 [3]: 721 nM

Structure (SMILES): CCCCOCCOCCOCc1cc2c(cc1CCC)OCO2 [PBO, piperonyl butoxide]
LC50 (solo contact toxicity of synergist) [1]: 325 mg/m^2
LC50 (solo contact toxicity of synergist) [2]: > 1,000 mg/m^2

Km [4]: 4.41 µM
Km [5]: 5.76 µM
Structure (SMILES): O=c1cc(C(F)(F)F)c2ccc(OCOCc3ccccc3)cc2o1 [BOMFC, 7-benzyloxymethoxy-4-trifluoromethylcoumarin]

Structure (SMILES): CCCOC/C(=N\c1ccc(Cl)cc1C(F)(F)F)n1ccnc1 [Triflumizole, triflumizole]
LC50 (solo contact toxicity of synergist) [1]: 136 mg/m^2
LC50 (solo contact toxicity of synergist) [2]: 392 mg/m^2

Structure (SMILES): Nn1nnc2ccccc21 [1-ABT, 1-aminobenzotriazole]
mortality at 750 mg/m2 ([1]; Anopheles funestus): < 10%
mortality at 750 mg/m2 ([2]; Anopheles funestus): < 10%

Structure (SMILES): CC1(C)[C@H](C(=O)O[C@H](C#N)c2cccc(Oc3ccccc3)c2)[C@@H]1C=C(Br)Br [Deltamethrin, deltamethrin]
LC50 [1]: 0.0206 mg/m^2
LC50 [2]: 4.61 mg/m^2
Kd (Drosophila wildtype VGSC): 4.7 nM
EC50 [3]: 5.29 nM and 5.3 nM

Structure (SMILES): CC1(C)[C@H](C=C(Cl)Cl)[C@H]1C(=O)OCc1c(F)c(F)cc(F)c1F [Transfluthrin, 2,3,5,6-tetrafluorobenzyl(1R,3S)-3-(2,2-dichlorovinyl)-2,2-dimethylcyclo-propanecarboxylate]
LC50 [1]: 0.023 mg/m^2
fold more active than permethrin ([1]; glazed tile bioassays against strain FANG): ≤ 25 fold
LC50 [2]: 0.0576 mg/m^2
fold less active on VGSC than deltamethrin ([3]; compared with deltamethrin): more than 100 fold
